A selection: hits, their analogues and other compounds. The true share with any hit is near 3.4%.
ANO1 block: mouse TMEM16A channel inhibition, primary screen | Q8BHY3 | HEK293 TMEM16A/YFP iodide influx fluorescence, ionomycin | normalized B-score (activity score, 25-100; higher = stronger inhibition) at 10 µM | actives 1.2% (n = 310,000);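 active = ratio plate-corrected score three or more library SD toward inhibition, starting fluorescence score within five deviations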;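 note: score derived from kinetic fluorescence span divided by baseline fluorescence per well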
Target sequence (Q8BHY3 whole entry, looked up): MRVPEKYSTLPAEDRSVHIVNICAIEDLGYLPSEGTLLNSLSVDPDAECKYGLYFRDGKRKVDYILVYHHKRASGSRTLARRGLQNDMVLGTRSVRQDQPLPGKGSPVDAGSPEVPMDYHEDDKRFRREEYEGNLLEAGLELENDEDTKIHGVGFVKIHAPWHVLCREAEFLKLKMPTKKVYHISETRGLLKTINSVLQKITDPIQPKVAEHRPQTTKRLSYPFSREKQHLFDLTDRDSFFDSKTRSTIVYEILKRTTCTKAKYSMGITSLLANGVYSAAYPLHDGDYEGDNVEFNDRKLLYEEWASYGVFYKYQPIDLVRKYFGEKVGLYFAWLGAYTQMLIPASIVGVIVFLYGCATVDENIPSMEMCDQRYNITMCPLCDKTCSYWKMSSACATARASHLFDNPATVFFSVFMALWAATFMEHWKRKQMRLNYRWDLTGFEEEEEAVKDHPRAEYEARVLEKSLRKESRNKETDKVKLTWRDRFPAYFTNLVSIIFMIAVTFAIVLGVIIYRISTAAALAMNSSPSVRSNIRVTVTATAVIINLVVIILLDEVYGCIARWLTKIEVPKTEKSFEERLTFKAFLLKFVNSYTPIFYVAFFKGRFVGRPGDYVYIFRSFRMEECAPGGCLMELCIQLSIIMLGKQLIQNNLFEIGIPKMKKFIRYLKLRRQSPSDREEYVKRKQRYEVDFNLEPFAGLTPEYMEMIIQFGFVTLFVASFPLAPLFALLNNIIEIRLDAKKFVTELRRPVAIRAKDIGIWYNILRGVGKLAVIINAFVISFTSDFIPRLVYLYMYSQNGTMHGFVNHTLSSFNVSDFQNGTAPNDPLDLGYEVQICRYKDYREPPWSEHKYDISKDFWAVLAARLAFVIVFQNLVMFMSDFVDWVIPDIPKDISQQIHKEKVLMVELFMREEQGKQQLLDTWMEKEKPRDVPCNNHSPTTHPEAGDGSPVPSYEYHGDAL
MC4R ag barr: agonists of human melanocortin 4 receptor (MC4R) beta-arrestin | actives 0.98% (n = 360,000) | AID 540308 | activation, % at 8.9 µM | U2OS MC4R beta-arrestin complementation, luminescence; percent of melanotan II response, DMSO zero;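 active = activation above a per-plate cutoff, the mean activation of sample wells on that plate plus 3 SD, cut at about 8% in these data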
MIN6 prolif: inducers of beta-cell replication in MIN6 cells. proliferation, % at 10 µM. MIN6 cells proliferation, ATPlite luminescence, 48 h; cells starved in 0.2% serum; 100% = growth in 10% serum. actives 0.29% (n = 330,000);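 active = compounds whose signal lies at least 3.5 SD above the mean of all wells on their plate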;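 note: 0% = DMSO-treated cells in low-serum medium and 100% = 10% serum control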
ANO1 activ: activators or potentiators of mouse TMEM16A chloride channel; actives 0.3% (n = 340,000); B-score at 10 µM; HEK293 TMEM16A/YFP-H148Q/I152L, iodide quench fluorescence; active compounds read low; Q8BHY3; AID 623877;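 active = fluorescence-ratio B-score plate-corrected deviation score at least 3 library SD below zero, with starting fluorescence score within 5 deviations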;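 note: channel opened by trigger with iodide after compound preincubation; score built on the fluorescence ratio of max minus min over baseline; more negative score means more quench and so TMEM16A activation or potentiation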
MC4R antag cAMP: blocks human MC4R cAMP signaling | inhibition, % at 6.5 µM | MC4R-expressing cells, MTII-stimulated cAMP, LANCE TR-FRET | AID 540295 | actives 0.48% (n = 360,000) | P32245;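 active = inhibition above its plate's cutoff, the mean of tested wells on that plate plus 3 SD, cut at about 29% in these data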;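 note: 0% = Melanotan II alone and 100% = Melanotan II plus saturating MCL0020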
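Material – human MC4R-expressing U2OS cells · Repeats – no replicates · Detection – TR-FRET with Eu-cAMP and labeled anti-cAMP, 671 nm · Times – compound 30 min, challenge 1 h, detection 1 h · Compound – single nominal compound dose of 6.5 µM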
m5-HT2A agonist: activates the mouse 5-HT2A serotonin receptor; P35363; CHO-K1 mHTR2A beta-arrestin complementation, luminescence; percent of 30 µM serotonin response; activation, % at 7.6 µM; actives 0.66% (n = 360,000); AID 624169;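 active = activation above a run cutoff, the mean activation of all tested compounds plus 3 SD, cut at about 14% in these data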;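 note: 0% = plate median of compound wells and 100% = 30 µM serotonin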
Starred values were filed as active, the others as inactive; i = inactive; x = no result given.

SMILES	ANO1 block	MC4R ag barr	MIN6 prolif	ANO1 activ	MC4R antag cAMP	m5-HT2A agonist
COc1ccccc1C1=NOC(Cn2c(NCCCO)nc3c2c(=O)n(C)c(=O)n3C)C1 (stereo unspecified)	i	0	1	i	16	-3
NC(=O)c1ccccc1OCCOc1ccc(Br)cc1	i	2	-3	i	12	2
CCCCCCCCN1N=N[C@H]2[C@H]1[C@@H]1C[C@H]2N(C(=O)OC(C)(C)C)O1	x	5	x	i	4	0
O=[N+]([O-])c1c(Nc2ccccc2O)cc(Cl)c2nonc12	100*	-5	-5	i	-56	-11
O=C(C1CC1)N1CCC(c2nc(-c3ccc(S(=O)(=O)NCC4CCCO4)cc3)no2)CC1 (stereo unspecified)	i	-1	-1	i	12	1
Cc1ncc(CO)c2c1Oc1nc(-c3ccccc3)nc(SCC(=O)N3CCCCC3)c1C2	i	-1	0	i	7	9
CCC(C)c1ccc(OCc2ccc(C(=O)O)o2)cc1 (stereo unspecified)	i	2	-2	i	-3	4
C[C@@H]1CN([C@@H](C)CO)C(=O)c2cc(NC(=O)C3CCCCC3)ccc2O[C@@H](C)CCCCO[C@@H]1CN(C)C(=O)CCCN(C)C	x	-1	x	x	10	2
CCOc1ccc(S(=O)(=O)N=C(c2ccccc2)N2CCOCC2)cc1	x	1	-2	i	1	-3
CC(C)CCn1c(-c2nonc2N)nc2ccccc21	i	0	4	i	4	4
CCCCn1c(SCC(=O)NNC(=O)c2ccccc2)n[nH]c1=O	x	-2	-1	i	2	-1
Cc1ccccc1C(=O)Nc1nc(SCc2ccc(Cl)cc2)n[nH]1	i	8.7*	-1	i	-9	-2
CC(C)(C)c1ccc(C(=O)c2c[nH]c(C(=O)O)c2)cc1	i	-1	-2	i	6	5
N#CCOC(=O)[C@H](Cc1c[nH]c2ccccc12)NS(=O)(=O)c1ccc(Cl)cc1	i	1	0	i	34*	6
O=C(Nc1ccc(Br)c(C(F)(F)F)c1)c1ccccc1	i	1	0	i	4	0
Cc1cnc(C(=O)NCC(=O)Nc2ccccc2Br)cn1	x	-4	0	i	0	6
COc1ccc(NC(=O)COC(=O)Cn2cnc3ccccc3c2=O)c(OC)c1	x	-4	1	i	4	-3
O=C(COC(=O)c1ccccc1)Nc1cc(S(=O)(=O)N2CCCCCC2)ccc1Cl	x	8.8*	-1	i	7	6
COC(=O)C1=C(Nc2ccccc2NS(=O)(=O)c2ccc(C(F)(F)F)cc2Cl)CSC1	25*	0	-4	i	13	-1
CC1CCCCN1S(=O)(=O)c1ccc(C(=O)N(CCCN(C)C)c2nc3ccc(Br)cc3s2)cc1 (stereo unspecified)	i	8.8*	-7	i	7	-12
COc1ccc([N+](=O)[O-])cc1C1NN=C(c2ccccc2O)S1 (stereo unspecified)	i	10*	-3	i	3	3
Cc1ccc(CN2C(=O)C[C@@H](NC(=O)OCC3c4ccccc4-c4ccccc43)C/C=C\C2c2ccc(C)cc2)cc1 (stereo partly specified)	x	1	x	i	17	-8
O=C(NC(=S)Nc1ccc(-c2ccc(CO)o2)cc1)c1cccs1	100*	-2	-5	i	14	0
CN(C(=O)COc1ccccc1C(=O)NCCOc1ccccc1)c1ccccc1	25*	4	-3	i	27	-1
CCC(C)(C)c1ccc(OCCCC[n+]2ccc(C)cc2)c(C(C)(C)CC)c1	100*	x	-6	x	x	x
Cc1[nH]c2ccc(C(=O)NCc3ccccn3)cc2c1C	i	-1	4	i	-6	1
Cc1ccc(-c2nnc(N3CCC(C)CC3)c3ccccc23)cc1C	100*	1	-5	i	18	1
